Measurements published in ChEMBL document CHEMBL1667806, “Synthesis and evaluation of anti-tubercular activity of new dithiocarbamate sugar derivatives” (2011).
≈ marks a conversion by molar mass, not a printed value.

Assays:
[1] = test system: Mycobacterium tuberculosis; assay: Antimycobacterial activity against Mycobacterium bovis BCG assessed as clolony forming unit at 4 ug/ml after 7 days; format: functional, variant bovis BCG
In short: (§1)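 M. bovis BCG exposed to agent, with or without sucrose or 2.5% dextran, in log-phase and stationary-phase cultures. Bactericidal activity read as viable count (log CFU/ml) at day 7 and day 21. Values given as means ± SD.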

[2] = test system: Mycobacterium tuberculosis; assay: Antimycobacterial activity against Mycobacterium bovis BCG carrying pMV261; format: functional; settings: Mycobacterium tuberculosis variant bovis BCG
In short: (§2)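 MIC by agar method on 7H11 supplemented with OADC. M. bovis BCG carried empty pMV261, or pMV261 overexpressing EthA or EthR from the constitutive hsp60 promoter. Results reported as MIC ranges in µg/ml.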

[3] = test system: Mycobacterium tuberculosis; assay: Antimycobacterial activity against Mycobacterium bovis BCG carrying pMV261::ethA; format: functional; settings: Mycobacterium tuberculosis variant bovis BCG; in short: as §2
[4] = test system: Mycobacterium tuberculosis; assay: Antimycobacterial activity against Mycobacterium bovis BCG assessed as clolony forming unit at 4 ug/ml after 21 days in presence of destrin; format: functional, variant bovis BCG; in short: as §1
[5] = test system: Mycobacterium tuberculosis; assay: Antimycobacterial activity against Mycobacterium bovis BCG assessed as clolony forming unit at 4 ug/ml after 21 days in presence of sucrose; format: functional, variant bovis BCG; in short: as §1
[6] = test system: Mycobacterium tuberculosis; assay: Antimycobacterial activity against Mycobacterium bovis BCG carrying pMV261::ethR; format: functional; settings: Mycobacterium tuberculosis variant bovis BCG; in short: as §2
[7] = test system: Mycobacterium tuberculosis; assay: Antimycobacterial activity against Mycobacterium bovis BCG assessed as clolony forming unit at 4 ug/ml after 7 days in presence of dextrin; format: functional, variant bovis BCG; in short: as §1
[8] = test system: Mycobacterium tuberculosis; assay: Antimycobacterial activity against Mycobacterium bovis BCG assessed as clolony forming unit at 4 ug/ml after 7 days in presence of sucrose; format: functional, variant bovis BCG; in short: as §1
[9] = test system: Mycobacterium tuberculosis; assay: Antimycobacterial activity against Mycobacterium bovis BCG assessed as clolony forming unit at 4 ug/ml after 21 days; format: functional, variant bovis BCG; in short: as §1
[10] = test system: Mycobacterium tuberculosis; assay: Antimycobacterial activity against Mycobacterium bovis BCG assessed as clolony forming unit at 125 ug/ml after 7 days; format: functional, variant bovis BCG; in short: as §1
[11] = test system: Mycobacterium tuberculosis; assay: Antimycobacterial activity against Mycobacterium bovis BCG assessed as clolony forming unit at 125 ug/ml after 21 days; format: functional, variant bovis BCG; in short: as §1
[12] = test system: Mycobacterium tuberculosis; assay: Antimycobacterial activity against Mycobacterium bovis BCG assessed as clolony forming unit at 125 ug/ml after 7 days in presence of dextrin; format: functional, variant bovis BCG; in short: as §1
[13] = test system: Mycobacterium tuberculosis; assay: Antimycobacterial activity against Mycobacterium bovis BCG assessed as clolony forming unit at 125 ug/ml after 21 days in presence of destrin; format: functional, variant bovis BCG; in short: as §1
[14] = test system: Mycobacterium tuberculosis; assay: Antimycobacterial activity against Mycobacterium bovis BCG assessed as clolony forming unit at 125 ug/ml after 7 days in presence of sucrose; format: functional, variant bovis BCG; in short: as §1
[15] = test system: Mycobacterium tuberculosis; assay: Antimycobacterial activity against Mycobacterium bovis BCG assessed as clolony forming unit at 125 ug/ml after 21 days in presence of sucrose; format: functional, variant bovis BCG; in short: as §1
[16] = test system: Mycobacterium tuberculosis; assay: Antimycobacterial activity against Mycobacterium bovis BCG assessed as clolony forming unit at 313 ug/ml after 21 days in presence of sucrose; format: functional, variant bovis BCG; in short: as §1
[17] = test system: Mycobacterium tuberculosis; assay: Antimycobacterial activity against Mycobacterium bovis BCG assessed as clolony forming unit at 313 ug/ml after 21 days in presence of destrin; format: functional, variant bovis BCG; in short: as §1
[18] = test system: Mycobacterium tuberculosis; assay: Antimycobacterial activity against Mycobacterium bovis BCG assessed as clolony forming unit at 313 ug/ml after 7 days; format: functional, variant bovis BCG; in short: as §1
[19] = test system: Mycobacterium tuberculosis; assay: Antimycobacterial activity against Mycobacterium bovis BCG assessed as clolony forming unit at 313 ug/ml after 21 days; format: functional, variant bovis BCG; in short: as §1
[20] = test system: Mycobacterium tuberculosis; assay: Antimycobacterial activity against Mycobacterium bovis BCG assessed as clolony forming unit at 313 ug/ml after 7 days in presence of sucrose; format: functional, variant bovis BCG; in short: as §1
[21] = test system: Mycobacterium tuberculosis; assay: Antimycobacterial activity against Mycobacterium bovis BCG assessed as clolony forming unit at 313 ug/ml after 7 days in presence of dextrin; format: functional, variant bovis BCG; in short: as §1

## N.S=C(S)N1CCCC1 [PYRROLIDINE DITHIOCARBAMIC ACID, AMMONIUM SALT]
[1]
  log10CFU/ml: 4.65
[2]
  MIC: 0.5 µg/mL
[3]
  MIC: 0.5 µg/mL
[4]
  log10CFU/ml: 5.56
[5]
  log10CFU/ml: 5.56
[6]
  MIC: 0.25 µg/mL
[7]
  log10CFU/ml: 6.93
[8]
  log10CFU/ml: 6.05
[9]
  log10CFU/ml: 4.41

## CC(=O)N[C@@H]1[C@@H](O)[C@H](O)[C@@H](CO)O[C@H]1SC(=S)N1CCCC1
[10]
  log10CFU/ml: 4.55
[11]
  log10CFU/ml: 4.43
[2]
  MIC: 1 µg/mL (≈ 2.85 µM)
[12]
  log10CFU/ml: 6.07
[3]
  MIC: 1 µg/mL (≈ 2.85 µM)
[6]
  MIC: 1 µg/mL (≈ 2.85 µM)
[13]
  log10CFU/ml: 5.79
[14]
  log10CFU/ml: 6.25
[15]
  log10CFU/ml: 5.76

## CCc1cc(C(N)=S)ccn1 [ETHIONAMIDE]
[2]
  MIC: 1 µg/mL (≈ 6.02 µM)
[3]
  MIC: 0.5 µg/mL (≈ 3.01 µM)
[6]
  MIC: 10 µg/mL (≈ 60.2 µM)

## CC(=O)N[C@@H]1[C@@H](O)[C@H](O)[C@@H](CO)O[C@H]1SC(=S)N(C)C
[16]
  log10CFU/ml: 5.78
[17]
  log10CFU/ml: 5.91
[18]
  log10CFU/ml: 5.91
[19]
  log10CFU/ml: 5.2
[2]
  MIC: 10 µg/mL (≈ 30.8 µM)
[3]
  MIC: 10 µg/mL (≈ 30.8 µM)
[6]
  MIC: 10 µg/mL (≈ 30.8 µM)
[20]
  log10CFU/ml: 6.41
[21]
  log10CFU/ml: 6.44
